In paper PMC10834355 (Cell metabolism, 2023):
Read-outs that look alike come from different tables or passages of the source.

Tests used:
[1] = target: porcine pancreatic elastase (pPE) (Sus scrofa, UniProt P00772); assay: Absorbance-based protease activity assay, pPE; assay type: biochemical
Summary of the method: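 Porcine pancreatic elastase (500 ng) was combined with 15 two-fold dilutions of test compound, starting at 20 μM. Controls were enzyme-free blank wells and enzyme-plus-DMSO wells. After 3 min at 37°C, N-methoxysuccinyl-Ala-Ala-Pro-Val-p-nitroanilide substrate was added. After 2 h at 37°C, absorbance at 405 was read every 15 s for 21 reads (5 min).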

[2] = target: human pancreatic elastase (PE); assay: Absorbance-based protease activity assay, human PE; assay type: biochemical; details: read-out: IC50 PE
Summary of the method: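 Human pancreatic elastase (500 ng) mixed with 15 two-fold dilutions of test compound starting at 20 μM. Blank (no-enzyme) and DMSO wells serve as controls. Preincubated 3 min at 37°C, then N-methoxysuccinyl-Ala-Ala-Pro-Val-p-nitroanilide added. After 2 h at 37°C, absorbance read at 405 nm, 21 reads over 5 min. IC50 derived from the dilution series.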

[3] = target: T1, human neutrophil elastase (NE) (Homo sapiens, UniProt P08246); assay: Absorbance-based protease activity assay, human NE; assay type: biochemical
T1 sequence (P08246 30-267): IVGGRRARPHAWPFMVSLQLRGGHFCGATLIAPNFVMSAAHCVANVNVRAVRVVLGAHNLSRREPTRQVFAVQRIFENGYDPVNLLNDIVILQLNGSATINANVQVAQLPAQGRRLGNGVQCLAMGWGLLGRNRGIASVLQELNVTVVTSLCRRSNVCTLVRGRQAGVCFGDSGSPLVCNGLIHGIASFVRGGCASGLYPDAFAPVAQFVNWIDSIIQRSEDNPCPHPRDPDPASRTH

[4] = tested on: human β-cell; details: ref El Ouaamari et al., 2016; cited from earlier work
[5] = target: T2, human cathepsin G (Homo sapiens, UniProt P08311); assay: Absorbance-based protease activity assay, human cathepsin G; assay type: biochemical
T2 sequence (P08311 21-255): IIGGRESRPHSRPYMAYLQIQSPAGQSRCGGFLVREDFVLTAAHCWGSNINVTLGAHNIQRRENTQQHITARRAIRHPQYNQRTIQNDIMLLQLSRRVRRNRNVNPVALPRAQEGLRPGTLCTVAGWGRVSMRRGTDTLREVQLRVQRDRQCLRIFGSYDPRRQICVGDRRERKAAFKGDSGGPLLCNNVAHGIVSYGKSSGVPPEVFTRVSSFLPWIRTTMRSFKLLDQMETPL
Summary of the method: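 Human cathepsin G (500 ng) combined with 15 two-fold dilutions of test compound from 20 μM; blank and DMSO wells included. After 3 min at 37°C, succinyl-Ala-Ala-Pro-Phe-p-nitroanilide substrate added and absorbance at 405 nm read immediately, 21 reads over 5 min.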

[6] = tested on: human β-cells; assay: Proliferation; assay type: cell-based; details: 24 h, non-diabetic human islets
[7] = tested on: EndoC-βH1 cells; assay: Static glucose-stimulated insulin secretion assay; assay type: cell-based, human
Summary of the method: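 EndoC-βH1 cells kept overnight in 2.8 mM glucose DMEM growth medium with vehicles (PBS, DMSO), PE 500 ng/ml and/or test compound 1.5 μM. Preincubated 1 hr in KRB (NaCl 115, NaHCO3 24, KCl 5, MgCl2 1, CaCl2 1, HEPES 10 mM; 0.2% BSA) at 2.8 mM glucose. Then 1 hr in KRB at 2.8 or 11.1 mM glucose with PE ± test compound. DNA content measured.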

[8] = tested on: transplanted human islets; assay type: in vivo, NSG mice; details: 4 weeks
Summary of the method: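 Male 8–10-week NSG mice received 1000 hand-picked human islet equivalents under the kidney capsule. After engraftment, vehicle (DMSO) or test compound was given by osmotic pump for 28 days. Grafts fixed overnight at 4°C in zinc formalin and cut as 5-μm paraffin serial sections. Sections co-stained for Ki67 or pHH3 with insulin and DAPI; cell death by TUNEL.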

[9] = tested on: Ins+ cells; assay: β-cell regeneration after metronidazole ablation in Tg; assay type: in vivo, zebrafish (Danio rerio); details: added to growth medium 4–6 dpf, vs DMSO
Summary of the method: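 Tg(ins:flag-NTR);Tg(tp1:H2BmCherry) zebrafish larvae had β-cells ablated in E3 medium with 10 mM metronidazole, 1% DMSO and 0.2 mM 1-phenyl-2-thiourea from 3 to 4 dpf. From 4 to 6 dpf, larvae were exposed to DMSO or test compound in the medium. Larvae then euthanized, fixed, immunostained with anti-insulin (1:100), imaged and Ins+ cells counted.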

[10] = tested on: HFD mice; assay: High-fat diet insulin-resistant mice, osmotic pump treatment; assay type: in vivo, C57BL6/J mice
Summary of the method: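 Male C57BL6/J mice, obtained at 4 weeks old, kept on low-fat or high-fat diet for 24 weeks. From week 20, weight-matched animals received vehicle (DMSO) or test compound at 30 or 300 μg/kg/day for 28 days by subcutaneous osmotic pump; low-fat mice got vehicle. GTT, ITT and in vivo GSIS at weeks 0 and 4; insulin by ELISA. Pancreas sections used for immunofluorescent β-cell proliferation and mass.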

[11] = tested on: human islets; assay: Phospho-antibody microarray; assay type: cell-based; details: 30 min
Summary of the method: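 Human islets cultured overnight in Miami Media #1A at 37°C, 5% CO2. 200 hand-picked islet equivalents collected after 10- or 30-min stimulation and processed for the phospho-antibody array.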

[12] = tested on: human islets; assay: Western Blotting of phosphoproteins in human islets; assay type: cell-based; details: telaprevir 1.5 or 150 μM for 30 min
Summary of the method: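 Human islets cultured overnight in Miami Media #1A at 37°C, 5% CO2, then exposed to test compound for 30 min. RIPA lysates with protease and phosphatase inhibitors, protein by BCA, immunoblotted with phospho-specific and total antibodies.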

[13] = tested on: EndoC-βH1 cells; assay: Phospho-ERK1/2 Western Blotting; assay type: cell-based, human; details: PE +/− telaprevir for 30 min
[14] = tested on: primary human β-cell cultures; assay: Viability assay in dispersed human islet cells; assay type: cell-based
Summary of the method: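 Human islets dispersed with TrypLE for 30 min at 37°C, neutralized with FBS, seeded on ECM/fibronectin and left overnight. Pretreated 24 h with water or FSLLRY-NH2 plus EdU 10 μM, then 24 h with vehicles or compounds plus EdU 10 μM. β-cells labelled with DA-ZP1; EdU Click-iT Alexa 647 and APC Annexin V. ≥4000 live (Zombie NIR-negative) cells counted by flow cytometry.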

[15] = tested on: EndoC-βH1 cells; assay: Phospho-PAK1 Western Blotting; assay type: cell-based, human
Summary of the method: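 EndoC-βH1 cells transfected with scramble oligo or siFAK, or with empty vector or C-terminal 3X FLAG-tagged PTK2 cDNA (lipofectamine). Cells starved overnight in growth medium with 2.8 mM glucose, then stimulated in 2.8 mM glucose plus 0.1% BSA with PBS or PE ± test compound. siFAK cells treated 30 min. RIPA lysates with protease/phosphatase inhibitors, BCA assay, immunoblot for PAK1 S144 and total PAK1.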

[16] = tested on: EndoC-βH1 cells; assay: Brillouin microscopy of cell stiffness; assay type: cell-based, human; details: PE 250 ng/ml, or PE + telaprevir (750 nm), 24 hr
Summary of the method: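 After 24 hr incubation, stiffness of 12 cells per condition mapped by confocal Brillouin microscopy: 780 nm single-frequency laser, virtually imaged phase array spectrometer, non-contact longitudinal mechanical read-out.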

[17] = tested on: EndoC-βH3 cells; assay: Viability assays; assay type: cell-based, human
Summary of the method: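 EndoC-βH3 cells exposed to 1 μM tamoxifen for 21 days, then 14 days wash-out. Starved overnight in 2.8 mM glucose medium and stimulated in 2.8 mM glucose with 0.1% BSA. Cells then trypsinized and labelled with EdU 5 μM for 3 h at 37°C, plus Annexin V. Up to 10,000 cells counted by flow cytometry. Caspase-3 activity measured colorimetrically at 405 nm.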

[18] = tested on: HCV-infected individuals with diabetes; details: ref Davis et al., 2017; Tallón de Lara et al., 2014; cited from earlier work
[19] = telaprevir HD 300 μg/kg/day, osmotic pumps

Chain of porcine pancreatic elastase (pPE) (P00772 27-266): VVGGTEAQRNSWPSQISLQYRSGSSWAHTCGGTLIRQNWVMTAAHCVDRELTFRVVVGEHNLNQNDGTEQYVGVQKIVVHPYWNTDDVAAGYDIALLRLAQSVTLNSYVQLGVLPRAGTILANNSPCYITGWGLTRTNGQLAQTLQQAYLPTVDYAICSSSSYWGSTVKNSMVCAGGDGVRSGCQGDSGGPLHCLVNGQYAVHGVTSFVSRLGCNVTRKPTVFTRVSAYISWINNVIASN

`C[C@@H](O)[C@H]1C(=O)N2C(C(=O)O)=C(SC3CN(C4=NCCS4)C3)[C@H](C)[C@H]12` [tebipenem] showed an IC50 [1] of 107000 nM, an IC50 [2] of 3600 nM and an IC50 [3] of 33600 nM.

For `CC(C)[C@@H]1C(=O)N(S(C)(=O)=O)[C@@H]2CCN(C(=O)/C=C/CN3CCCCC3)[C@H]21.Cl` [GW311616A], the “human β-cell proliferation” value [4] is listed as “enhance human β-cell proliferation”.

`CCC[C@H](NC(=O)[C@@H]1[C@H]2CCC[C@H]2CN1C(=O)[C@@H](NC(=O)[C@@H](NC(=O)c1cnccn1)C1CCCCC1)C(C)(C)C)C(=O)C(=O)NC1CC1` [telaprevir] showed an IC50 ([1]; read-out: IC50 pPE) of 40.2 nM, an IC50 [2] of 15.8 nM and an IC50 [3] of 3600 nM. For the same molecule, the “concentrations that partially inhibit human NE activity” value [3] was greater than 10 µM, the “inhibition of human cathepsin G” value [5] was “virtually no effect” and the “proliferation of other islet cell types, including α-cells and δ-cells” value [6] was “did not significantly stimulate proliferation”. For the same molecule, the “β-cell apoptosis (TUNEL)” value ([6]; telaprevir at 100 μg/ml) was “significantly reducing apoptosis”, the “β-cell proliferation (Ki67 or pHH3), increase compared to control” value ([6]; telaprevir at 100 μg/ml) was ~ 3 fold and the “glucose responsiveness (GSIS) in cells treated with PE” value ([7]; PE 500 ng/ml + telaprevir 1.5 μM) was “restore glucose responsiveness”. For the same molecule, the “β-cell function (GSIS) in the absence of PE” value ([7]; telaprevir 1.5 μM alone) was “maintained normal function”, the “blood glucose (random-fed or fasting) levels, body weight, glucose sensitivity or human C-peptide levels” value ([8]; 30 or 300 μg/kg/day, vs vehicle) was “did not observe differences between groups” and the “Ki67+ β-cells in human grafts” value [8, 19] was “increase”. For the same molecule, the “TUNEL+ β-cells in human grafts” value [8, 19] was “decrease”, the “Ins+ cells after β-cell ablation” value [9] was “significant increase” and the “insulin sensitivity or GSIS” value ([10]; 4-week time point, vs HFD vehicle) was “did not affect”. The glucose tolerance ([10]; high dose 300 μg/kg/day, week 4, vs HFD vehicle) was “improvement in glucose tolerance”, the “random-fed blood glucose levels or body weights” value ([10]; telaprevir 30 or 300 μg/kg/day vs HFD vehicle) was “did not exhibit differences” and the “area under the curve during GTT” value ([10]; telaprevir HD 300 μg/kg/day) was “statistically similar to the LFD vehicle group, although not significantly different from vehicle-HFD mice”. The β-cell mass ([10]; telaprevir HD 300 μg/kg/day vs HFD vehicle) was “significantly higher β-cell mass”, the “4 h fasting C-peptide and fasting blood glucose” value ([10]; telaprevir HD, after 4-week treatment compared to week 0) was “lowered” and the β-cell mass ([10]; telaprevir LD 30 μg/kg/day vs HFD vehicle) was “comparable”. The β-cell size ([10]; telaprevir LD and HD vs HFD vehicle) was “slightly lower β-cell size”, the “protease-activated receptor (PARs) signaling cascade” value [11] was “significantly modulated” and the “phosphorylation levels of PAK1, PTK2B and ERK1/2” value [12] was “up-regulated”. For the same molecule, the phospho-ERK1/2 levels [13] was “significantly increased phospho-ERK1/2 levels”, the “β-cell viability (EdU+/Annexin V+ in DA-ZP1+ cells)” value ([14]; PE +/− telaprevir for 24 h) was “significantly improved β-cell survival” and the “phospho-PAK1 levels in scramble cells” value ([15]; 30 min, PE vs PBS, or PE + telaprevir at high dose vs PE alone) was “significantly increasing phosphorylation of PAK1”. For the same molecule, the “phosphorylated PAK1 in siFAK cells” value ([15]; PE + telaprevir vs PE-treated siFAK samples, 30 min) was “significantly decreased”, the “phospho-PAK1 levels in EV (empty vector) cells” value ([15]; PE, or PE + telaprevir) was “restored” and the “Brillouin frequency shift (stiffness)” value [16] was “completely reverse these effects”. The “regeneration levels and survival of siFAK FSLLRY-treated cells” value ([17]; PE + telaprevir) was “restored”, the “proliferation/apoptosis ratio (β-cell viability) in scramble cells” value ([17]; tamoxifen-treated EndoC-βH3, PE, or PE + telaprevir) was “boosted β-cell viability levels even higher than control cells” and the HbA1C levels [18] was “reduce”. The “circulating C-peptide” value [18] was “increase”.

For `CC(C)(C)C(=O)Oc1ccc(S(=O)(=O)Nc2ccccc2C(=O)NCC(=O)O)cc1` [sivelestat], the IC50 [1] was 2000 nM, the IC50 [2] was 2300 nM and the “Ins+ cells after β-cell ablation” value [9] was “trend towards an increase”. For the same molecule, the “human β-cell proliferation” value [4] was “enhance human β-cell proliferation”.

In the case of FSLLRY-NH2, the “capacity of telaprevir to counteract the detrimental effects of PE in FSLLRY-NH2 treated cells” value ([14]; FSLLRY-NH2 pre-incubation, PE + telaprevir 24 h) is reported as “impaired”.

B1: SerpinB1: endogenous protease (elastase) inhibitor derived from the liver that promotes human β-cell proliferation (protein, UniProt P30740 1-379, looked up)
Leukocyte elastase inhibitor: MEQLSSANTRFALDLFLALSENNPAGNIFISPFSISSAMAMVFLGTRGNTAAQLSKTFHFNTVEEVHSRFQSLNADINKRGASYILKLANRLYGEKTYNFLPEFLVSTQKTYGADLASVDFQHASEDARKTINQWVKGQTEGKIPELLASGMVDNMTKLVLVNAIYFKGNWKDKFMKEATTNAPFRLNKKDRKTVKMMYQKKKFAYGYIEDLKCRVLELPYQGEELSMVILLPDDIEDESTGLKKIEEQLTLEKLHEWTKPENLDFIEVNVSLPRFKLEESYTLNSDLARLGVQDLFNSSKADLSGMSGARDIFISKIVHKSFVEVNEEGTEAAAATAGIATFCMLMPEENFTADHPFLFFIRHNSSGSILFLGRFSSP
For B1, the “human β-cell proliferation” value [4] is listed as “promotes human β-cell proliferation”.
